The text below walks through data of ChEMBL document CHEMBL4033793, “Potent and Selective Inhibitors of Human Sirtuin 5” (J Med Chem, 2018).

A word on the Kd: it is the equilibrium constant for the complex coming apart. Read a low Kd as a tighter complex. One may read the IC50 as the midpoint of a concentration-inhibition curve. In general, koff refers to a measure of how fast the partners let go of each other. A word on the Ki: it is the dissociation constant of the complex between target and ligand, obtained from inhibition or displacement.

The target in test [1] is T1, NAD-dependent protein deacylase sirtuin-5, mitochondrial (Homo sapiens, UniProt Q9NXA8). Kind of test: Binding affinity to human N-terminal biotinylated SIRT5 by surface plasmon resonance spectroscopy. The method in brief:
(§1)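 Surface plasmon resonance: N-terminally biotinylated Sirt5 (biotinylated via Trypsiligase) immobilized on a streptavidin-coated sensor chip at about 1800 RU. Biotinylated ligand injected at 50 nM in PBS (4 mM KH2PO4, 16 mM Na2HPO4, 115 mM NaCl, pH 7.4). Kinetic constants and affinity obtained by fitting to a 1:1 Langmuir binding model.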
(In general: Surface plasmon resonance follows binding to a sensor surface in real time, without labels.)
Target sequence in this assay (Q9NXA8 whole entry): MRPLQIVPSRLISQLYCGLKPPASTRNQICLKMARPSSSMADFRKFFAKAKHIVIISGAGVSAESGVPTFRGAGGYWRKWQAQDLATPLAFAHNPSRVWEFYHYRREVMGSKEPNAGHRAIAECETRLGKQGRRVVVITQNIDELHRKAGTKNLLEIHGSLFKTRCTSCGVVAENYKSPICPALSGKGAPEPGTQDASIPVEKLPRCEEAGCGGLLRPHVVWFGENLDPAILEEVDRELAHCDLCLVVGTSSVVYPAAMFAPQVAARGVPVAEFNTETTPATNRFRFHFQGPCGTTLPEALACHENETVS

Test [2] deals with T2, NAD-dependent protein deacetylase sirtuin-2 (Homo sapiens) (UniProt Q8IXJ6).
T2 sequence (whole entry): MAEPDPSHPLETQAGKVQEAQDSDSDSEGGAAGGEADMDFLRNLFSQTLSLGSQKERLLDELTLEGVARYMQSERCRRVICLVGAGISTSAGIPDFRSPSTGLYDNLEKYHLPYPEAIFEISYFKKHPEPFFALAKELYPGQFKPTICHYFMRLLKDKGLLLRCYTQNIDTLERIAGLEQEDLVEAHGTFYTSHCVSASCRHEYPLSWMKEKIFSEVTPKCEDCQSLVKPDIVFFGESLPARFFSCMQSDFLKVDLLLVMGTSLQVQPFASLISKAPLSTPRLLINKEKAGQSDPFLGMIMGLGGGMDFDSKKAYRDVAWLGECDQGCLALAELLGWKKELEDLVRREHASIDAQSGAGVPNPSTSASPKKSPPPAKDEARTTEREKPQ
Kind of test: Inhibition of SIRT2 (unknown origin) up to 50 uM using Bz-GVLK(acetyl)EYGV-NH2 as substrate after 8 mins by HPLC analysis. The method in brief:
(§2)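 HPLC activity assay at 37°C with 0 or 50 µM inhibitor, 500 µM NAD+, 5% DMSO, 0.1 µM enzyme and 50 µM substrate, in 20 mM Tris, 150 mM NaCl, 5 mM MgCl2, pH 7.8. Incubation 8 min for SIRT1-3 and 6 min for SIRT6. Stopped with TFA-water (1:9), then analysed by reversed-phase HPLC with detection at 260 nm.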

Test [3] concerns the target T3, NAD-dependent protein deacetylase sirtuin-1 (Homo sapiens) (UniProt Q96EB6).
T3 sequence (whole entry): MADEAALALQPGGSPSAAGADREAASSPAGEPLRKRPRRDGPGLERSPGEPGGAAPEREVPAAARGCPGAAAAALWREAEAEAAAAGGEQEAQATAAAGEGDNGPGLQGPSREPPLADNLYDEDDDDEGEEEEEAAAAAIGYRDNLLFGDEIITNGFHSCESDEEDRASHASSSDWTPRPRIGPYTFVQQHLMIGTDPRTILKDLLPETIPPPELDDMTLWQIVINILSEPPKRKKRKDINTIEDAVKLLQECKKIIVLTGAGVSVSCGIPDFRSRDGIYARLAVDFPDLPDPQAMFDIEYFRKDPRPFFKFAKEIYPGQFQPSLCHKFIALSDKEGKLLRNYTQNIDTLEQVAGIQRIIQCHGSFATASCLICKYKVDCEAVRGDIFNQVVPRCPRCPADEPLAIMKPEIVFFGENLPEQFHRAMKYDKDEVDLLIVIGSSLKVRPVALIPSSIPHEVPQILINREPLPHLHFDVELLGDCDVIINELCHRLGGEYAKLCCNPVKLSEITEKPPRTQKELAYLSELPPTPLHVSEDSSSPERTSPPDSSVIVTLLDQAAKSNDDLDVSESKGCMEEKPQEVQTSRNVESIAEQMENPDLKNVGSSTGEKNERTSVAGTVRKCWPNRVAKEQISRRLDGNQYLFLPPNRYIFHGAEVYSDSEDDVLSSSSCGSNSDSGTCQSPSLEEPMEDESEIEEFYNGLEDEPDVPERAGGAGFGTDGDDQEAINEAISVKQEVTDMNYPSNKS
Kind of test: Inhibition of SIRT1 (unknown origin) up to 50 uM using Bz-GVLK(acetyl)EYGV-NH2 as substrate after 8 mins by HPLC analysis. The method in brief: as §2

For test [4], the target named is NAD-dependent protein deacylase sirtuin-6 (Homo sapiens) (UniProt Q8N6T7). Briefly: Inhibition of SIRT6 (unknown origin) up to 50 uM using Ac-EALPKK(myristoyl)TGGNH2 as substrate after 6 mins by HPLC analysis. The method in brief: as §2
NAD-dependent protein deacylase sirtuin-6 (Homo sapiens), sequence (Q8N6T7 whole entry): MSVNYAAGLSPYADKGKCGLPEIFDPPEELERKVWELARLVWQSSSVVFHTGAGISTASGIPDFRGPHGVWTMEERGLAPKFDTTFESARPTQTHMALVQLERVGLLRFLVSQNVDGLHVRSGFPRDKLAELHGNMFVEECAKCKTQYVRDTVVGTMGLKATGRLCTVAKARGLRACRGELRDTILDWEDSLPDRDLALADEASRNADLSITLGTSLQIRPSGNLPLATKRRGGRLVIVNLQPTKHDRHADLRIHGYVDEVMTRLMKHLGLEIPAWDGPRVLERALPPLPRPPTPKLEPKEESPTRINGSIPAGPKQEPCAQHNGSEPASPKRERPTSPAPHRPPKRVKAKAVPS
Test [5] concerns the target T4, NAD-dependent protein deacetylase sirtuin-3, mitochondrial (Homo sapiens) (UniProt Q9NTG7).
T4 sequence (whole entry): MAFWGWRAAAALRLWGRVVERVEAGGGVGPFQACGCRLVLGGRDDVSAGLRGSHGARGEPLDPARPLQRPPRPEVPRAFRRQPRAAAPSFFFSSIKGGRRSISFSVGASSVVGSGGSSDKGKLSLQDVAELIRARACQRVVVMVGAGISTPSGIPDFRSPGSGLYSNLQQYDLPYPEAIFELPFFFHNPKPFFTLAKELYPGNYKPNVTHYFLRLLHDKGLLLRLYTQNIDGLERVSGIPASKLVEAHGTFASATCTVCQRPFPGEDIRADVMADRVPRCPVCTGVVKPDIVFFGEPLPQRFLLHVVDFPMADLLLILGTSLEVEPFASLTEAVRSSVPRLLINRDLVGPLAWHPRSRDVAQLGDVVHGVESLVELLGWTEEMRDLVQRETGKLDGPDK
Briefly: Inhibition of SIRT3 (unknown origin) up to 50 uM using Bz-GVLK(acetyl)EYGV-NH2 as substrate after 8 mins by HPLC analysis. The method in brief: as §2

For test [6], the target named is T1, NAD-dependent protein deacylase sirtuin-5, mitochondrial. Briefly: Inhibition of human recombinant N-terminal Strep2-tagged SIRT5 expressed in Escherichia coli BL21 (DE3) using Abz-GVLK(glutaryl)AY(NO2)GV-NH2 as substrate in presence of NAD+ by fluorescence assay.
Target sequence in this assay (Q9NXA8 whole entry): as the sequence (Q9NXA8 whole entry) above
Test [7] concerns the target T4, NAD-dependent protein deacetylase sirtuin-3, mitochondrial (Homo sapiens). Briefly: Binding affinity to human recombinant N-terminal strep2-tagged SIRT3 (114 to 380 residues) expressed in Escherichia coli BL21 (DE3) at 100 uM by SDS-PAGE/LC-MS based pull down assay. The method in brief:
(§3)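 Streptavidin agarose (0.5 ml bed volume) loaded with biotinylated inhibitor (100 µM in PBS) for 30 min, then washed with PBST. Bound protein eluted with 200 mM NaOH; eluates analysed by SDS-PAGE and LC-MS.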

Test [8] addresses T1, NAD-dependent protein deacylase sirtuin-5, mitochondrial. Kind of test: Binding affinity to human recombinant N-terminal strep2-tagged SIRT5 expressed in Escherichia coli BL21 (DE3) at 100 uM by SDS-PAGE/LC-MS based pull down assay. The method in brief: as §3
Target sequence in this assay (Q9NXA8 37-310 limits assumed): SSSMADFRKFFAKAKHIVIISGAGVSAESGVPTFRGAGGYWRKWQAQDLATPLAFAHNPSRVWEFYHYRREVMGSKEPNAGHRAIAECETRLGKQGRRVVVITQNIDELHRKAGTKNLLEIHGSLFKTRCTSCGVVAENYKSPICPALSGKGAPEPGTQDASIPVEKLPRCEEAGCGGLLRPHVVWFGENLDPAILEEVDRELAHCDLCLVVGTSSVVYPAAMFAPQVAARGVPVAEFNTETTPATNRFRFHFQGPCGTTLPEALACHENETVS
The target is the same in test [9]. Briefly: Binding affinity to human N-terminal biotinylated SIRT5 assessed as dissociation rate constant by surface plasmon resonance spectroscopy. The method in brief: as §1
Target sequence in this assay (Q9NXA8 37-310 limits assumed): as above
For test [10] the target is unchanged. Kind of test: Competitive inhibition of human recombinant N-terminal Strep2-tagged SIRT5 expressed in Escherichia coli BL21 (DE3) using Abz-GVLK(glutaryl)AY(NO2)GV-NH2 as substrate in presence of NAD+ by fluorescence assay. The gist of the method:
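Continuous trypsin-coupled fluorescence assay at 37°C: 10 nM SIRT5, 500 µM NAD+, 500 nM trypsin, 5% DMSO, 0.025-5 µM substrate, 0.01-20 µM inhibitor. Buffer: 20 mM Tris, 150 mM NaCl, 5 mM MgCl2, pH 7.8. Excitation 320 nm, emission 420 nm. Measured in duplicate; IC50 determined at 0.03 µM substrate by log(inhibitor) vs normalized response fit.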
Target sequence in this assay (Q9NXA8 whole entry): as the sequence (Q9NXA8 whole entry) above

The target in test [11] is T2, NAD-dependent protein deacetylase sirtuin-2 (Homo sapiens). Kind of test: Binding affinity to human recombinant N-terminal strep2-tagged SIRT2 (43 to 356 residues) expressed in Escherichia coli BL21 (DE3) at 100 uM by SDS-PAGE/LC-MS based pull down assay. The method in brief: as §3
Test [12] has as its target T1, NAD-dependent protein deacylase sirtuin-5, mitochondrial. Kind of test: Inhibition of recombinant human N-terminal His-tagged SIRT5 (34 to 269 residues) expressed in Escherichia coli Transetta(DE3) cells using Benzyl Lys(Succinyl)-AMC substrate after 2 hrs by fluorescence assay.
Target sequence in this assay (Q9NXA8 whole entry): as above
The target is the same in test [13]. Kind of test: Inhibition of human SIRT5.
Target sequence in this assay (Q9NXA8 whole entry): as above
The target is the same in test [14]. Kind of test: Inhibition of SIRT5 (unknown origin) using GGQSLK[succ]FGKG as substrate after 30 mins.
Target sequence in this assay (Q9NXA8 whole entry): as above

The source made the active and inactive calls. No cut-off for these calls is given here. Starred links: 1 amine or outer side, 2 acyl side, 3 side chain; linkers in the order of their positions; H or OH if unused. Positions of bridges follow the written chain, without caps; N, C: chain ends. Non-standard residues stand in square brackets, D forms with d. Residues, ends and D or L forms follow the SMILES beside them. *: point of attachment. X2 = O=C(CCCC[C@@H]1SC[C@@H]2NC(=O)N[C@@H]21)NCCCOCCOCCOCCCN*; X67 = O=C(O)CCNC(=S)NCCCC[C@H](N[*:1])C(=O)[*:2]; X32 = O=C(O)[C@H](CC(=O)*)SCc1ccc(C(F)(F)F)cc1; X1 = O=C(O)[C@H](CC(=O)*)Sc1ccc2ccccc2c1; Suberoyl = O=C(CCCCCCC(=O)[*:2])[*:1]; X9 = O=C(O)C(CC(=O)*)Sc1ccc2ccccc2c1; X12 = O=C(O)C(CC(=O)*)SCCc1cnccn1; β3hR = N=C(N)NCCC[C@H](N)CC(=O)O; Suc = O=C(CCC(=O)[*:2])[*:1]; Bz = O=C(c1ccccc1)*

For `CC(C)C[C@H](NC(=O)[C@@H](NC(=O)CNC(=O)c1ccccc1)C(C)C)C(=O)N[C@@H](CCCCNC(=O)C[C@H](Sc1ccc2ccccc2c1)C(=O)O)C(=O)N[C@@H](CCC(=O)O)C(=O)N[C@@H](Cc1ccc(O)cc1)C(=O)NCC(=O)N[C@H](C(N)=O)C(C)C` (Bz-GVLK(X1)EYGV-NH2), in test [1], binding was characterised by a dissociation constant (Kd) of 0.01 nM. For the same compound, the inhibition result in test [2], in test [3], in test [4] and in test [5] was “inactive” throughout. Also, the IC50 in [6] was found to be 30.3 nM.

`CC(C)C[C@H](NC(=O)[C@@H](NC(=O)CNC(=O)CCC(=O)NCCCOCCOCCOCCCNC(=O)CCCC[C@@H]1SC[C@@H]2NC(=O)N[C@@H]21)C(C)C)C(=O)N[C@@H](CCCCNC(=O)C[C@H](Sc1ccc2ccccc2c1)C(=O)O)C(=O)N[C@@H](CCC(=O)O)C(=O)N[C@@H](Cc1ccc(O)cc1)C(=O)NCC(=O)N[C@H](C(N)=O)C(C)C` ({X2-Suc}-GVLK(X1)EYGV-NH2) showed a Kd in [1] of 0.12 nM. Besides, the result in test [7] and in test [11] was inactive. The result in test [8] was Active. Besides, the IC50 in [6] stood at 19.1 nM. Moreover, the koff in test [9] was 0.00015 s⁻¹. For the same compound, in [10], the Ki amounted to 13.6 nM.

For the compound `N#C/C(=C\c1ccc(-c2ccc(C(=O)O)cc2)o1)C(=O)Nc1ccc(C#N)c(F)c1`, in test [12], the IC50 was 5600 nM.

`CC(=O)N[C@H]1CCCCNC(=O)CCCCCCC(=O)NCCCC[C@@H](C(=O)N[C@H](C(N)=O)[C@@H](C)O)NC(=O)[C@H](CCCCNC(=S)NCCC(=O)O)NC(=O)C[C@H](CCCNC(=N)N)NC1=O` (Ac-K[β3hR][X67]KT-NH2; linker 1-4 via Suberoyl): the IC50 in test [13] worked out at 7500 nM.

Turning to `O=C1c2c(O)cccc2Cc2cccc(O)c21` [ANTHRALIN], the IC50 in test [14] was 100 nM; in test [6], 453000 nM.

`CC(C)C[C@H](NC(=O)[C@@H](NC(=O)CNC(=O)CCC(=O)NCCCOCCOCCOCCCNC(=O)CCCC[C@@H]1SC[C@@H]2NC(=O)N[C@@H]21)C(C)C)C(=O)N[C@@H](CCCCNC(=O)CC(Sc1ccc2ccccc2c1)C(=O)O)C(=O)N[C@@H](CCC(=O)O)C(=O)N[C@@H](Cc1ccc(O)cc1)C(=O)NCC(=O)N[C@H](C(N)=O)C(C)C` (stereo partly drawn) ({X2-Suc}-GVLK(X9)EYGV-NH2): the IC50 in [6] stood at 91.1 nM. For the same compound, the Ki in test [10] is 83.2 nM.

With `CC(C)C[C@H](NC(=O)[C@@H](NC(=O)CNC(=O)c1ccccc1)C(C)C)C(=O)N[C@@H](CCCCNC(=O)C[C@H](SCc1ccc(C(F)(F)F)cc1)C(=O)O)C(=O)N[C@@H](CCC(=O)O)C(=O)N[C@@H](Cc1ccc(O)cc1)C(=O)NCC(=O)N[C@H](C(N)=O)C(C)C` (Bz-GVLK(X32)EYGV-NH2), the IC50 in [6] came to 803 nM.

Consider `O=C(C[C@H](Sc1ccc2ccccc2c1)C(=O)O)NCc1ccccc1`, for which the IC50 in [6] came out at 124000 nM.

Consider `CC(C)C[C@H](NC(=O)[C@@H](NC(=O)CNC(=O)c1ccccc1)C(C)C)C(=O)N[C@@H](CCCCNC(=O)CC(SCCc1cnccn1)C(=O)O)C(=O)N[C@@H](CCC(=O)O)C(=O)N[C@@H](Cc1ccc(O)cc1)C(=O)NCC(=O)N[C@H](C(N)=O)C(C)C` (stereo partly drawn) (Bz-GVLK(X12)EYGV-NH2), for which, in test [6], the IC50 amounted to 22800 nM and the Ki was in the range of 3.5 to 11 nM.
